# Screening results deposited in PubChem by The Scripps Research Institute Molecular Screening Center.
# The list is not random: actives were taken first. Their share in the collection is about 1.2%.
# Rin1-Abl PPI inh = inhibitors of Rin1-Abl protein binding, primary screen, biochemical, TR-FRET | 0.4% of 360,000 active | AID 588664, 2011 | Tyrosine-protein kinase ABL1 (Homo sapiens) + Ras and Rab interactor 1 (Homo sapiens), … | inhibition, % at 7.35 µM; in the data active = inhibition above about 5%, passing the limit was not always enough
# GalR3 antag = GalR3 antagonists in HEK293 cells, primary screen, cell-based, fluorescence readout. AID 651719, 2012. inhibition, % at 3 µM. 0.44% of 360,000 active. HEK293 GalR3-CNG cAMP membrane potential fluorescence; galR3 body fused to GalR1 C-terminus;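 active = inhibition above the screen-wide average plus 3 SD, cut at about 13% in these data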;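 also: forskolin and galanin both at EC90 stimulate the cells; cAMP rise reported by CNG channel membrane potential dye signal; 0% = forskolin plus galanin with DMSO and 100% = forskolin alone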
# ARFGAP1 inh = inhibitors of rat ARFGAP1 GAP activity, primary screen, biochemical, fluorescence polarization, GDP tracer; Arfgap1-stimulated ARF1 GTP hydrolysis, GDP FP detection; 0.26% of 360,000 active; inhibition, % at 16.5 µM;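 active = inhibition above a per-plate limit, mean inhibition of low control wells plus 3 SD, cut at about 25% in these data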;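 also: 0% = DMSO wells with enzyme and 100% = wells lacking Arfgap1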
#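 Material: rat Arfgap1 catalytic domain, aa 1-136; also added: human ARF1(Δ1-17)-GTP substrate; compound dosing: one concentration, 16.5 µM, DMSO 1.26%; incubation: GTP hydrolysis reaction 2 h at 25 °C; measured by: Tracer-displacement fluorescence polarization with EDTA stop, 620/688 nm; evaluation: % inhibition from polarization; repeats: one replicate per compound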
# ASAP1 inh = inhibitors of human ASAP1 ArfGAP activity, primary screen, biochemical, fluorescence polarization; Arf-GAP with SH3 domain, ANK repeat and PH domain-containing protein 1 (Homo sapiens), …; ASAP1-stimulated ARF1 GTP hydrolysis, GDP FP detection; inhibition, % at 16.5 µM; 0.19% of 360,000 active; in the data active = inhibition above about 25%;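 also: 0% = vehicle with enzyme and substrate and 100% = no enzyme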
# ARFGAP1 inh conf = ARFGAP1 inhibitor hit confirmation, biochemical, fluorescence polarization, triplicate. shares compounds with ARFGAP1 inh. ARFGAP1-stimulated ARF1 GTP hydrolysis, GDP tracer FP. inhibition, % at 16.5 µM. 30% of 890 active. AID 651608, 2012;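 active = average inhibition over triplicates above the hit cutoff set in the earlier primary screen, cut at about 25% in these data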;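 also: 0% = Arfgap1 plus ARF1-GTP with DMSO and 100% = wells lacking Arfgap1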
# Active calls of the source: *; . = no result shown; ! = not active in a repeat.
SMILES,Rin1-Abl PPI inh,GalR3 antag,ARFGAP1 inh,ASAP1 inh,ARFGAP1 inh conf
COc1ccc(S(=O)(=O)N2CCN(Cc3cc(OC)c(OC)cc3OC)CC2)cc1,-1,8,27*,13,-11
Nc1cc2[nH]c(=O)c3ccccc3c2cc1[N+](=O)[O-],-16,-6,28*,-13,20
CCCCNc1nc2ccccc2n1CC(=O)N1CCc2ccccc2C1,2,-4,47*,6,4
Oc1c(C=Nc2cccc3cccnc23)sc2ccccc12,.,-3,2,-1,.
COc1cccc(OC)c1C(=O)Nn1c(C2CCC2)nc2ccccc2c1=O,2,1,-1,0,.
O=C(CN(c1ccc(F)cc1)S(=O)(=O)c1ccc2c(c1)OCCO2)Nc1ccc2c(c1)OCO2,0,-1,27*,14,3
C[C@H](CO)N1C[C@H](C)[C@@H](CN(C)C(=O)NC2CCCCC2)OCc2cn(nn2)CCCC1=O,.,-4,6,11,.
CC(C)(C)n1nc(C2CC2)c(Br)c1NC(=O)c1ccccc1Cl,.,-5,4,3,.
Cc1ccc(C(=O)NCCn2cc(SCC(=O)Nc3cc(C)on3)c3ccccc32)cc1,2,.,-2,-3,.
O=C(/C=C/c1ccco1)Nc1ccc(N2CCCC2)cc1,1,-2,26*,12,-1
CCCCN(CC)CCNC(=O)c1cc2c(=O)[nH]c3ccc(C)cc3c2s1,-4,-10,29*,1,-4
O=C(Cn1c2ccc(F)cc2c2nc3n(c(=O)c21)CCS3)Nc1ccc(Cl)cc1F,-9,0,42*,20,57*
COC(=O)[C@]12C[C@H](CC(=O)NCCc3ccccc3OC)C(=O)N(CCC3=CCCCC3)C1=C[C@H](COCc1ccccc1)O[C@@H]2C,.,-8,1,-3,.
CC(C)(C)CC(C)(C)NC(=O)/C=C/C(=O)O,1,-5,25*,-16,-2
O=C(Nc1ccc(-c2cn3ccccc3n2)cc1)c1cccs1,1,-3,25*,-2,86*
Cc1ccc(C(=O)N[C@@H](C)CN2C3=NC[C@H](C(C)C)N3C[C@H]2Cc2ccc(O)cc2)cc1Br,1,-7,26*,-2,10
C=CCN(CC=C)C[C@@H]1CSCCS(=O)(=O)N1,.,-3,16,-1,.
Cc1cc(NS(=O)(=O)c2ccc(NC(=S)NC(=O)c3cccc(S(=O)(=O)N(C)C)c3)cc2)no1,2,0,29*,15,38*
CCCNC(=O)C[C@H]1CC[C@@H]2[C@H](COC[C@@H](O)CN2C(=O)c2ccccn2)O1,.,-6,-8,-2,.
CCC(/C=C1\Sc2ccc(OC)cc2N1CC)=C\c1sc2ccc(OC)cc2[n+]1CCCS(=O)(=O)[O-],0,3,24,14,.
O=C1c2c(O)ccc(O)c2C(=O)c2c(NCCNCCO)ccc(NCCNCCO)c21,-34,-8,25*!,21,56*
Nc1[nH]c(C(=O)c2ccc(Br)cc2)c(-c2ccccc2Cl)c1C(=O)NCCc1c[nH]c2ccccc12,.,-7,12,11,.
Cc1ccc(OCC(O)CN2C(=O)NC(C)(C)C2=O)cc1 (stereo not given),3,1,35*,0,-1
C[C@H]1c2cccc(O)c2C(O)=C2C(=O)[C@]3(O)C(O)=C(C(N)=O)C(=O)[C@@H](N(C)C)C3[C@@H](O)C21 (stereo not given in full),5,0,8,2,.
COc1ccc(CCNC(=O)[C@H](C)N2C(=O)N3CCc4c([nH]c5ccccc45)[C@@]3(C)C2=O)cc1OC,-2,1,-5,-2,.
SMILES,Rin1-Abl PPI inh,GalR3 antag,ARFGAP1 inh,ASAP1 inh,ARFGAP1 inh conf
CC(C)(CO)NCc1cccc(OCc2ccc(Cl)cc2)c1,-1,-7,7,2,.
Cc1cccc(NC(=O)C2(c3cccs3)CCOCC2)c1,-1,2,35*,-12,4
CCOC(=O)C1CCCN(CCC(=O)Nc2ccccc2C)C1 (stereo not given),1,3,26*,7,-6
CN[C@H]1C[C@H]2c3[nH]c4c(-c5ccccc5)cccc4c3CCN2C[C@H]1[C@H](C)O,.,-9,-5,-6,.
COC(=O)c1nnn(-c2cccc(Cl)c2)c1C(=O)OC,-1,-1,25*,-1,5
C=CCNc1ccc2c(c1)OC[C@H](Cc1ccccc1)NS2(=O)=O,.,-3,11,-10,.
COc1cccc(-c2nnc3sc(-c4ccccn4)nn23)c1,-2,-3,41*,23,45*
CN(C)c1ccc(NC(=O)CSc2nc(N)c(C(=O)Nc3ccc(N(C)C)cc3)s2)cc1,2,-4,25*,9,4
O=C(C(=O)N1CCC(CNC(=O)c2cccs2)CC1)c1cc2ccccc2o1,.,-4,2,-8,.
CCCc1c(C(=O)N/N=C/C(C)=C/c2ccccc2)nnn1-c1nonc1N,-2,-9,2,8,.
O=C1c2ccccc2C(=O)N1CCCc1c[nH]c2ccc(Cl)cc12,6,-10,33*,2,15
O=C(NCCc1ccccc1Cl)[C@@H]1CCCN1C(=O)[C@@H](NC(=O)N1CCOCC1)C1CCCCC1,.,-6,-6,-6,.
COc1ccc(N/N=C/c2c(C(=O)O)ccc3ccccc23)cc1,-1,-7,26*,11,31*
CC1CCCCN1CC(O)COCCC12CC3CC(CC(C3)C1)C2 (stereo not given),1,-2,25*,7,-8
COc1ccc(N(C(=O)c2ccco2)C(C(=O)NC2CCCC2)c2cccnc2)c(OC)c1 (stereo not given),-1,-8,26*,-7,8
COc1ccccc1CCn1cnc(-c2cccc(F)c2)c1C(C)C,.,-8,2,-6,.
Cc1cc(NS(=O)(=O)c2ccc(NS(=O)(=O)c3ccc(Br)cc3)cc2)no1,2,-3,27*,0,-4
CCNc1nc(-c2sc(NC(=O)C(C)(C)C)nc2C)c(-n2cc(-c3ccccc3)nn2)s1,.,-6,32*,10,3
COc1cccc2c1SCc1ccccc1C2CC(N)=O (stereo not given),2,-2,31*,21,-4
